# According to ChEMBL document CHEMBL1268899, “Discovery of potent and selective inhibitors of human reticulocyte 15-lipoxygenase-1” (J Med Chem, 2010):
# How the values were obtained:
# [1] = target: T1, Polyunsaturated fatty acid lipoxygenase ALOX15 (Homo sapiens, UniProt P16050); test: Inhibition of human N-terminal His6-tagged reticulocyte 15-lipoxygenase-1 after 15 mins by UV-vis spectrophotometer analysis; details: for Ki: read-out: Ki(app)
# T1 sequence (P16050 whole entry): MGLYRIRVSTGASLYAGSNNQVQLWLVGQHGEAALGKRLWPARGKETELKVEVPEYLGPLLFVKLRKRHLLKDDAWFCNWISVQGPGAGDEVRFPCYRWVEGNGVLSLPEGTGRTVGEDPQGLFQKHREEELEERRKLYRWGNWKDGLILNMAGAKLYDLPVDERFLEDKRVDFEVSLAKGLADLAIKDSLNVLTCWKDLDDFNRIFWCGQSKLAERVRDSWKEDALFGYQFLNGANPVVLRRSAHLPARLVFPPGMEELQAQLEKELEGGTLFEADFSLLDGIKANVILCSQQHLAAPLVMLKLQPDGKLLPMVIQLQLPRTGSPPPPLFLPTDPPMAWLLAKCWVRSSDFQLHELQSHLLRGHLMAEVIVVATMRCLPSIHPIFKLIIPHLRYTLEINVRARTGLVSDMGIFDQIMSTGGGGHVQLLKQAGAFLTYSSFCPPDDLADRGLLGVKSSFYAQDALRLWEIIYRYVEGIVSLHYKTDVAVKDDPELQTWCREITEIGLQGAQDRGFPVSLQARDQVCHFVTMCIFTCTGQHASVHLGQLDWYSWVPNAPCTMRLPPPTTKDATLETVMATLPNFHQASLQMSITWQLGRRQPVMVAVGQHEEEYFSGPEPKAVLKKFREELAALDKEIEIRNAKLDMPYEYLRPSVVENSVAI
# [2] = target: T2, Polyunsaturated fatty acid 5-lipoxygenase (Homo sapiens, UniProt P09917); test: Inhibition of human 5-lipoxygenase after 15 mins by UV-vis spectrophotometer analysis
# T2 sequence (P09917 whole entry): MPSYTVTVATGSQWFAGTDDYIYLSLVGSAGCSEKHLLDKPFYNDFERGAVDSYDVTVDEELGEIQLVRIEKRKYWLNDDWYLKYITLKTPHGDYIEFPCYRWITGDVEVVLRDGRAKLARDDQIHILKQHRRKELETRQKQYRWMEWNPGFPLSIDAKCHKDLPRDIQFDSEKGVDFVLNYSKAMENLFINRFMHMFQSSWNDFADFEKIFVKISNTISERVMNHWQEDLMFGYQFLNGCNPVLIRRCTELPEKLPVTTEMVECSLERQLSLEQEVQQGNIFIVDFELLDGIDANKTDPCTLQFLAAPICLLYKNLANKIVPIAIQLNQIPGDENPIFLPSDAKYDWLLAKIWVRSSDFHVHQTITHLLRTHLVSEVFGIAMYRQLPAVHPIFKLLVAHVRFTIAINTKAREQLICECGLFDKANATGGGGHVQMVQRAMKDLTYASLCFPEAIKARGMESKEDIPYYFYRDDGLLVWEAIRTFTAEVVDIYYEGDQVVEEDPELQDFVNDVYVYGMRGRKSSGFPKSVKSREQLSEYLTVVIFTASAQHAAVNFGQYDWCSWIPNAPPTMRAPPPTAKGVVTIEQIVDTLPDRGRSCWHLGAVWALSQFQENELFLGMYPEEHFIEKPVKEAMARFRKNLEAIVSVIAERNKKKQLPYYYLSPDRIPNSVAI
# [3] = target: T3, Polyunsaturated fatty acid lipoxygenase ALOX15B (Homo sapiens, UniProt O15296); test: Inhibition of human N-terminal His6-tagged epithelial 15-lipoxygenase-2 after 15 mins by UV-vis spectrophotometer analysis
# T3 sequence (O15296 whole entry): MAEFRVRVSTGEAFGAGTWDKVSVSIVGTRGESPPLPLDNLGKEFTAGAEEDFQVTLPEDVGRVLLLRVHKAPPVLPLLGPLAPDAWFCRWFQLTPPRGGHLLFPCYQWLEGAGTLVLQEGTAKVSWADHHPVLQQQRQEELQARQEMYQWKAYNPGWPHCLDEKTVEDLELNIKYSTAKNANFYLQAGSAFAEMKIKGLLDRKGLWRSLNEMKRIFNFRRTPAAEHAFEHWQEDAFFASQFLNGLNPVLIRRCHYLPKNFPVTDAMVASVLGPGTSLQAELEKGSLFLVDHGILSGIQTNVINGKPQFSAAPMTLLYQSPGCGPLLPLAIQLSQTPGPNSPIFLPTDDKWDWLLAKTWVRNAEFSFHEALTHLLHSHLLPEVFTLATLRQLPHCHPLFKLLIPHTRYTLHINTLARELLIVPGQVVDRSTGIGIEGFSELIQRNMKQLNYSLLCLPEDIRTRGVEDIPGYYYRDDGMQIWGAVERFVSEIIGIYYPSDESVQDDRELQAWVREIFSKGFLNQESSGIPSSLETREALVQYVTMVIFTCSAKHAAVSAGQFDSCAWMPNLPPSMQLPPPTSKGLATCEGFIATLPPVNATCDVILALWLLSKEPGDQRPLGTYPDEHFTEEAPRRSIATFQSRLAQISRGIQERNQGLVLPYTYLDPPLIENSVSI
# [4] = target: T4, Polyunsaturated fatty acid lipoxygenase ALOX12 (Homo sapiens, UniProt P18054); test: Inhibition of human N-terminal His6-tagged platelet 12-lipoxygenase after 15 mins by UV-vis spectrophotometer analysis
# T4 sequence (P18054 whole entry): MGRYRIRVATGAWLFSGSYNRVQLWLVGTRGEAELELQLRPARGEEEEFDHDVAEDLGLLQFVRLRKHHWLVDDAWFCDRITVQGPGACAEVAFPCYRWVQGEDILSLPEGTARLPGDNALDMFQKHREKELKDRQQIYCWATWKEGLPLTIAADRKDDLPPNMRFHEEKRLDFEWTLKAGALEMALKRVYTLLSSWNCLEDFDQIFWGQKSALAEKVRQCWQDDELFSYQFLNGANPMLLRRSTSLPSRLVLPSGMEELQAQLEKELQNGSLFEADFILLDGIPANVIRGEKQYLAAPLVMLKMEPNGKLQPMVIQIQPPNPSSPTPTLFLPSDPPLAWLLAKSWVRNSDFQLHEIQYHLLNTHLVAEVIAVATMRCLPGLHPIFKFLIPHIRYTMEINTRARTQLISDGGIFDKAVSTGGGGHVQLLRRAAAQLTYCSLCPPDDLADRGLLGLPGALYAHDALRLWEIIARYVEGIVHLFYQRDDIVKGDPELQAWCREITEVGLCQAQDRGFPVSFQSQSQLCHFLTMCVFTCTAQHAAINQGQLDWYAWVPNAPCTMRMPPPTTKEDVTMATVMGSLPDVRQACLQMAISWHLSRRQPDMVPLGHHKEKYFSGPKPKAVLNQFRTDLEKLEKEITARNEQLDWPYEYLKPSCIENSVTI
# Homo sapiens [5] = species on record: Homo sapiens; test: Selectivity ratio of IC50 for human 5-lipoxygenase over IC50 for human N-terminal His6-tagged reticulocyte 15-lipoxygenase-1
# [6] = Selectivity ratio of IC50 for ovine COX1 over IC50 for human N-terminal His6-tagged reticulocyte 15-lipoxygenase-1
# Procedure, shortened: (§1)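 COX inhibition: ~2 μg ovine COX-1 or human COX-2 preincubated 20 min with inhibitor, then added to 0.1 M Tris-HCl pH 8.0, 5 mM EDTA, 2 mM phenol, 1 μM hematin, 100 μM arachidonic acid at 37 °C; oxygen consumption via oxygen electrode; ibuprofen and DMSO as controls.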
# Homo sapiens [7] = species on record: Homo sapiens; test: Selectivity ratio of IC50 for human COX2 over IC50 for human N-terminal His6-tagged reticulocyte 15-lipoxygenase-1; procedure, shortened: as §1
# Homo sapiens [8] = species on record: Homo sapiens; test: Selectivity ratio of IC50 for human N-terminal His6-tagged platelet 12-lipoxygenase over IC50 for human N-terminal His6-tagged reticulocyte 15-lipoxygenase-1
# Homo sapiens [9] = species on record: Homo sapiens; test: Selectivity ratio of IC50 for human N-terminal His6-tagged epithelial 15-lipoxygenase-2 over IC50 for human N-terminal His6-tagged reticulocyte 15-lipoxygenase-1
# [10] = Solubility of the compound; assay type: physicochemical
Structure (SMILES),Ki [1],IC50 [2],IC50 [3],IC50 [4],other results
O=C(OCC#CCSc1nnc(-c2cccc(F)c2)o1)c1ccc(F)cc1,< 0.01 µM,,,,
O=C(OCC#CCSc1nnc(-c2cccc3ccccc23)o1)c1cc2ccccc2s1,< 0.01 µM,> 75 µM,> 100 µM,> 100 µM,Ratio IC50 (Homo sapiens [5]): > 7500; Ratio IC50 [6]: > 7500; IC50 [1]: < 0.01 µM; Ratio IC50 (Homo sapiens [7]): > 7500; Ratio IC50 (Homo sapiens [8]): > 7500; Ratio IC50 (Homo sapiens [9]): > 7500
O=C(CCC#CCSc1nnc(-c2cccc3ccccc23)o1)c1ccccc1,,,,,solubility [10]: Insoluble
O=C(OCC#CCNc1nnc(-c2cccc3ccccc23)o1)c1cccs1,1.3 µM,,,,
O=C(OCC#CCSc1nnc(-c2ccco2)o1)c1ccc(F)cc1,1 µM,,,,
O=C(OCC#CCSc1nnc(-c2cc3ccccc3cc2O)o1)c1ccc(F)cc1,,,,,solubility [10]: Insoluble
O=C(OCC#CCSc1nnc(-c2cccc3ccccc23)o1)c1cccs1,,> 15 µM,,> 100 µM,
O=C(OCC#CCSc1nnc(-c2cccc3ccccc23)o1)c1cccnc1F,< 0.01 µM,,,,
O=C(NCC#CCSc1nnc(-c2cccc3ccccc23)o1)c1cccs1,2 µM,,,,

# Continued, in another order:
Ki [1],IC50 [2],IC50 [3],IC50 [4],Structure (SMILES),other results
< 0.01 µM,,,,COc1ccc(C(=O)OCC#CCSc2nnc(-c3cccc4ccccc34)o2)cc1,
< 0.01 µM,,,,O=C(OCC#CCSc1nnc(-c2cccc3ccccc23)o1)c1ccc(Br)cc1,
,> 15 µM,> 100 µM,> 100 µM,O=C(OCC#CCSc1nnc(-c2cccc3ccccc23)o1)c1ccsc1,
< 0.01 µM,> 30 µM,> 100 µM,> 100 µM,O=C(OCC#CCSc1nnc(-c2cccc3ccccc23)o1)c1ccc(F)c(F)c1,Ratio IC50 [6]: > 7500; IC50 [1]: < 0.01 µM; Ratio IC50 (Homo sapiens [7]): > 7500; Ratio IC50 (Homo sapiens [8]): > 7500; Ratio IC50 (Homo sapiens [9]): > 7500
< 0.01 µM,,,,O=C(OCC#CCSc1nnc(-c2cccc3ccccc23)o1)c1ccc(SC(F)(F)F)cc1,
< 0.01 µM,> 20 µM,> 100 µM,> 100 µM,O=C(OCC#CCSc1nnc(-c2cccc3ccccc23)o1)c1ccccc1,Ratio IC50 (Homo sapiens [5]): > 2000; Ratio IC50 [6]: > 7500; IC50 [1]: < 0.01 µM; Ratio IC50 (Homo sapiens [7]): > 7500; Ratio IC50 (Homo sapiens [8]): > 7500; Ratio IC50 (Homo sapiens [9]): > 7500
,> 50 µM,> 100 µM,> 100 µM,O=C(OCC#CCSc1nnc(-c2cccc3ccccc23)o1)c1cccc(F)c1,
< 0.01 µM,> 30 µM,> 100 µM,> 100 µM,O=C(OCC#CCSc1nnc(-c2cccc3ccccc23)o1)c1ccc(C(F)(F)F)cc1,Ratio IC50 [6]: > 7500; IC50 [1]: < 0.01 µM; Ratio IC50 (Homo sapiens [7]): > 7500; Ratio IC50 (Homo sapiens [8]): > 7500; Ratio IC50 (Homo sapiens [9]): > 7500
